Screens from PubChem.
CAL PDZ FP-1: CAL PDZ (human) peptide binding inhibition. inhibition, % at 24.9 µM. hit rate 0.92% among 300,000. purified CAL PDZ, TMR-peptide fluorescence polarization, 1 h. Q9HD26. AID 602252;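 active = mean inhibition of at least 30% with at least half of replicates also reaching 30%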
PGC1a acetyl inh: modulators of PGC1a acetylation; inhibition, % at 15.6 µM; hit rate 0.17% among 350,000; U2OS PGC1a acetylation, AlphaScreen anti-acetyl-lysine; with virally co-expressed GCN5 acetyltransferase; AID 651687;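 active = every replicate shows inhibition of at least 40%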
miR-122 sensor: blocks miR-122 activity in Huh7 sensor cells; Huh7 miR-122 Renilla luciferase sensor, 48 h; neutral wells = 0, positive control = 100; activation (reporter increase), % at 12.5 µM; hit rate 0.3% among 340,000;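 active = mean replicate activation score at least 90 and every replicate individually at or above 90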;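 note: higher luciferase means less miR-122 activity so hits act as miR-122 inhibitors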
ARNT-TACC3 inh: disrupts binding between human ARNT and TACC3 | hit rate 0.66% among 390,000 | AID 623870 | AlphaScreen His-ARNT PAS-B/GST-TACC3 binding, luminescence; TACC3 fragment carries E629A point mutation | inhibition, % at 9.99 µM;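 active = mean inhibition of replicates at least 50% and at least half of replicates each reaching 50%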
F508del corr: CFTR F508del correction in bronchial cells. CFBE cells, YFP halide quenching; stimulated with forskolin plus potentiator P3; % fluorescence drop versus neutral controls. activity (quench increase), % at 7.58 µM. hit rate 0.36% among 350,000. AID 720511;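 active = mean added fluorescence quench of at least 8% versus neutral control, with both replicates also reaching 8%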;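 note: cells transiently co-express mutant CFTR-F508del with the halide-sensitive YFP; corrector assay measuring rescue of mutant channel to the surface after 24 h compound exposure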
CAL PDZ FP-2: human CAL PDZ-peptide interaction inhibition. purified CAL PDZ, TMR-peptide fluorescence polarization, 1 h. AID 504414. Q9HD26. hit rate 0.02% among 330,000. inhibition, % at 20 µM;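 active = highest replicate inhibition of at least 40%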
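Material – purified CerCALP PDZ construct · Detection – FP readout, S and P plane fluorescence · Measure – percent inhibition from loss of millipolarization · Controls – unlabelled peptide for full inhibition, DMSO wells as neutral · Probe or stimulus – TMR-labelled reporter peptide T*-PRC34 bound in PDZ groove · Times – 1 h at RT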
Numbers stand for hits; . = inactive; / = no result given. Only some compounds are listed: those with a hit (about 1.7% of all), similar ones and a draw of the others.

SMILES	CAL PDZ FP-1	PGC1a acetyl inh	miR-122 sensor	ARNT-TACC3 inh	F508del corr	CAL PDZ FP-2
CS(=O)(=O)N(CC(=O)Nc1cccc([N+](=O)[O-])c1)c1ccccc1	.	/	/	.	.	.
C[C@@H]1CN([C@H](C)CO)C(=O)c2cc(NC(=O)Nc3cccc4ccccc34)ccc2O[C@H]1CN(C)C(=O)Nc1ccc2c(c1)OCO2	/	.	.	.	.	/
CC(=O)n1nc(-c2ccccc2)nc1NCc1cccs1	72	.	/	.	.	.
Cc1cc(C)cc(NS(=O)(=O)c2csc(C(N)=O)c2)c1	.	/	/	.	.	.
Cc1ccc(N2CC(C(=O)Nc3nccs3)CC2=O)cc1Cl (stereo unspecified)	/	.	95.9	.	/	.
CCOc1cc(C)c(Cl)cc1S(=O)(=O)NCc1ccco1	/	.	116	.	/	.
O=C(CS(=O)(=O)c1ccccc1)c1cc2cc(F)ccc2oc1=O	79	.	.	.	/	.
O=S(=O)(Nc1cccc2cccnc12)c1ccc(S(=O)(=O)N2CCCC2)cc1	.	.	.	67	/	.
O=C(C[C@H]1C[C@@H]2c3cc(NC(=O)C4CCC4)ccc3O[C@@H]2[C@@H](CO)O1)NCc1ccc(-c2ccccc2)cc1	/	.	.	.	.	/
Cc1ccc(C)c(NC(=O)CSc2nc3c(c(=O)n2C)SC(C)C3)c1 (stereo unspecified)	/	.	.	.	8.7	.
Cc1cc(C(=O)CN2C(=O)C(=O)N(Cc3ccccc3)C2=O)c(C)n1Cc1ccccc1	/	.	.	.	9.4	.
COc1ccccc1NC(=O)N1C[C@@H](O)COC[C@@H]2O[C@H](CC(=O)NCCc3ccccc3)CC[C@H]21	/	.	.	.	.	/
Cc1cc(C)c2c(=O)[nH]n(C3CCCCCC3)c2n1	.	87.9	/	.	.	.
CCOc1cccc(-c2c(C(=O)N/N=C(\C)c3ccncc3)nnn2-c2nonc2N)c1	.	.	.	.	.	.
COCCSc1nnc(NC(=O)c2ccc(OC)c([N+](=O)[O-])c2)s1	53	/	/	.	.	.
CCOc1ccccc1N1CCN(C(=O)c2ccncc2)CC1	.	.	/	/	/	.
O=C(O)[C@@H]1[C@@H](CO)[C@@H]2Cn3c(ccc(C4=CCCCC4)c3=O)[C@@H]2N1C(=O)Cc1cccnc1	/	.	/	/	.	/
Cc1nc2oc3c(NCC4CCCO4)ncnc3c2c2c1COC(C)(C)C2 (stereo unspecified)	.	.	.	.	/	.
O=c1cc[nH]c2c(Cl)cccc12	.	/	/	.	.	.
O=C(C[C@@H]1CC[C@@H](NC(=O)c2cccnc2)[C@@H](CO)O1)NCCN1CCCCC1	/	.	/	.	.	/
COc1ccc(S(=O)(=O)Nc2ccc3c(c2)C(=O)N([C@H](C)CO)C[C@H](C)[C@H](CN(C)C(=O)Nc2cccc4ccccc24)OCCCC[C@@H](C)O3)cc1	/	.	.	.	.	/
COc1ccc(C(=O)N/N=C/c2cccnc2)cc1	.	.	.	.	.	.
Cc1cc(C)c(/C=N/NC(=O)c2nnn(-c3nonc3N)c2CN2CCC(C)CC2)c(C)c1	38	/	.	.	.	.
COc1ccc(OC)c(C(C[N+](=O)[O-])c2c(C)cc3ccccn23)c1 (stereo unspecified)	48	.	.	.	.	.
C[C@@H]1CN([C@H](C)CO)C(=O)c2cc(C#Cc3cccnc3)cnc2O[C@@H]1CN(C)Cc1ccccc1	/	.	.	.	.	/
SMILES	CAL PDZ FP-1	PGC1a acetyl inh	miR-122 sensor	ARNT-TACC3 inh	F508del corr	CAL PDZ FP-2
CCOc1ccc(S(=O)(=O)NCc2ccco2)c2ccccc12	.	.	122	.	.	.
CCOC(=O)N1CCN(C2=C(NS(=O)(=O)c3ccc(NC(C)=O)cc3)C(=O)c3ccccc3C2=O)CC1	/	.	.	31	.	.
NNC(=O)c1[nH]c2ccc(Cl)cc2c1-c1ccccc1	.	/	/	.	17	.
Cc1c(NC2(C#N)CCCC2)c(=O)n(-c2ccccc2)n1C	78	/	/	.	/	.
COC(=O)CSC1=C(C#N)C(c2ccc(C)o2)CC(=O)N1 (stereo unspecified)	.	.	.	.	9.7	.
COc1cc2[nH]c(=S)nc(NCc3ccc(Cl)cc3)c2cc1OC	.	.	.	.	.	.
